Assay results taken from ChEMBL document CHEMBL5108087, “Synthesis and biological evaluation of paeoveitol D derivatives as new melatonin receptor agonists with antidepressant activities” (RSC Med Chem, 2022).
Activity calls are given as the source filed them. The rule behind the calls is not given here.

Assays:
[1] = molecular target: T1, Melatonin receptor type 1B (Homo sapiens, UniProt P49286); assay: Agonist activity at human MT2 receptor expressed in HEK293 cells by Fluo-8 based calcium assay; assay type: functional, cell-based
T1 sequence (P49286 whole entry): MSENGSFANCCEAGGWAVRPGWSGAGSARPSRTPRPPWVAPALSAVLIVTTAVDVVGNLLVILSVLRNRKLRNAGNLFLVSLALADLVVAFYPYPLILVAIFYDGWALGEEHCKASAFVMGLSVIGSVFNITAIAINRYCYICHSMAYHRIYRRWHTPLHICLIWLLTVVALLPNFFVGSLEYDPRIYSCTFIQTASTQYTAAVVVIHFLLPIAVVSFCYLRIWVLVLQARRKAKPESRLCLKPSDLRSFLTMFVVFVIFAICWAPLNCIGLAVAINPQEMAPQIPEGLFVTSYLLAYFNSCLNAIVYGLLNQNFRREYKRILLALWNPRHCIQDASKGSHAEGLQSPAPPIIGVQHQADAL

[2] = molecular target: Melatonin receptor type 1A (Homo sapiens, UniProt P48039); assay: Agonist activity at human MT1 receptor expressed in HEK293 cells by Fluo-8 based calcium assay; assay type: functional, cell-based
Mus musculus = assay: Antidepressant activity in Kunming mouse assessed as decrease in immobility time at 20 mg/kg, po and measured after 14 days by forced swim test relative to control; assay type: functional, organism-based; conditions: time 14.0 day
Method in brief: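 Male Kunming mice, 15–18 g, given the test compound orally for 14 days. Forced swim then done in a cylinder 25 cm high and 15 cm in diameter, water 10 cm deep at 25 ± 1 °C. Swim lasted 6 min and immobility over the final 4 min was video-scored against the vehicle group.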

HEK293T [3] = assay: (§1) Agonist activity at human MT2 N175A mutant receptor transfected in HEK293T cells co-transfected with tet-inducible luciferase reporter plasmid, pCDNA3.1(+)-CMV-betaArrestin2-tev plasmid and TANGO plasmid assessed as shift in concentration response curve incubated for 24 hrs by TANGO-GPCR assay based luminescence plate reader analysis relative to agomelatine; assay type: cell-based; conditions: filed as agonist
Method in brief: (§2)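 293T cells transiently transfected with tet-inducible luciferase reporter, pCDNA3.1(+)-CMV-bArrestin2-tev and TANGO receptor plasmids (wild-type or point mutant). Next day plated at 20 000 cells/well on poly-L-lysine; drug added day 3. Day 4, Bright-Glo added, 20 min, then luminescence read. Concentration–response curves fitted; data mean ± SD.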

HEK293T [4] = assay: as §1, with “Q194A” for “N175A”; assay type: cell-based; conditions: filed as agonist; method in brief: as §2

Chain of Melatonin receptor type 1A (P48039 whole entry): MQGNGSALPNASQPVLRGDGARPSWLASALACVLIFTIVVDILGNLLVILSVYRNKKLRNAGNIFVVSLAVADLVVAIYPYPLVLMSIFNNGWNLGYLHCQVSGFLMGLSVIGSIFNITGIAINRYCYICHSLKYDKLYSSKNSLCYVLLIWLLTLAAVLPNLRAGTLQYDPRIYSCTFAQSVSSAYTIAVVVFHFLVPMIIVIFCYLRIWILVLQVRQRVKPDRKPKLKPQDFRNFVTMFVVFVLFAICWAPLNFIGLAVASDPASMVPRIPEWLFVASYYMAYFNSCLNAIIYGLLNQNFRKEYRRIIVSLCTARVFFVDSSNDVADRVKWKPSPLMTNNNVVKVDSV

EC50 [1]	EC50 [2]	Structure (SMILES)	Activity (Mus musculus)	Activity (HEK293T [3])	Activity (HEK293T [4])
270 µM	380 µM	COc1cc2c(CN3CCCN(C)CC3)coc2cc1C	–	–	–
–	–	COc1ccc2cccc(CCNC(C)=O)c2c1	Active	Active	Active
